In ChEMBL document CHEMBL3853334, “Brain penetrant liver X receptor (LXR) modulators based on a 2,4,5,6-tetrahydropyrrolo[3,4-c]pyrazole core” (Bioorg Med Chem Lett, 2016):

Tests used:
[1] = Half life in rat liver microsomes; type: ADME
[2] = Half life in mouse liver microsomes; type: ADME
[3] = Half life in human liver microsomes; type: ADME
Cytochrome P450 3A4 = Cytochrome P450 3A4 (Homo sapiens, UniProt P08684); assay: Inhibition of CYP3A4 (unknown origin)
Cytochrome P450 2C9 = Cytochrome P450 2C9 (Homo sapiens, UniProt P11712); assay: Inhibition of CYP2C9 (unknown origin)
Cytochrome P450 2C9, sequence (P11712 whole entry): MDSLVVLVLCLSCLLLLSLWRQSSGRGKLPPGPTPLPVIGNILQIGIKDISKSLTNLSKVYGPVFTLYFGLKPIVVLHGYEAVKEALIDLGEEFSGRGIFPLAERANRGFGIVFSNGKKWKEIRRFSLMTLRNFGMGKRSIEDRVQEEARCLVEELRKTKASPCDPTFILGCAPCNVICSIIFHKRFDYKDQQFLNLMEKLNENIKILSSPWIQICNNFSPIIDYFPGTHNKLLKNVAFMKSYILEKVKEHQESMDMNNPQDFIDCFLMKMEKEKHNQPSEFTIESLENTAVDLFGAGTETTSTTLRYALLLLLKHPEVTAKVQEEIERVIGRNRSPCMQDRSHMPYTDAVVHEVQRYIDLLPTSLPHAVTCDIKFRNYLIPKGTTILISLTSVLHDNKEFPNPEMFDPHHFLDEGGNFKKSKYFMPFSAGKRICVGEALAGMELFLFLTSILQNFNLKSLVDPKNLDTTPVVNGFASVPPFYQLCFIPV

Cytochrome P450 2D6 = Cytochrome P450 2D6 (Homo sapiens, UniProt P10635); assay: Inhibition of CYP2D6 (unknown origin)
Cytochrome P450 2D6, sequence (P10635 whole entry): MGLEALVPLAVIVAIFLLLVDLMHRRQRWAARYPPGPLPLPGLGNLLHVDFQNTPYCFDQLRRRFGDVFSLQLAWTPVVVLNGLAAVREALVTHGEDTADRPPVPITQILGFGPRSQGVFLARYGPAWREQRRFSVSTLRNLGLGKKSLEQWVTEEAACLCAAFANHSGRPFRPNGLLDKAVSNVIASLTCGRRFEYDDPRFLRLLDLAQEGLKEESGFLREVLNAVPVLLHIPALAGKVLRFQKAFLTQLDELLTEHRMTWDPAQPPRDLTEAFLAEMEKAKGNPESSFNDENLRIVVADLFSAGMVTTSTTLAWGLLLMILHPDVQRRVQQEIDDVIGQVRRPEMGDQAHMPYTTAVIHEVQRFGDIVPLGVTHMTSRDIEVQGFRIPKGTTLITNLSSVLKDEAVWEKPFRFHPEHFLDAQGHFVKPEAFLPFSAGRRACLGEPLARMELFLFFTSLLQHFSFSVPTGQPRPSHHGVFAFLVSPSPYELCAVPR

[4] = Plasma concentration in wild type C57BL mouse at 30 mg/kg, po measured after 4 hrs; type: ADME, organism-based
[5] = Plasma concentration in Sprague-Dawley rat at 30 mg/kg qd administered via oral gavage for 5 days measured 4 hrs post last dose; type: ADME, organism-based
How it was run: (§1)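 Sprague–Dawley rats, oral dosing once daily for 5 days at 1, 3 or 10 mg/kg/day, with a reference LXR agonist at 30 mg/kg in the same study. Drug levels were measured in plasma and brain. Brain ABCA1 mRNA was also measured, along with Aβ1–40 and Aβ1–42 in cerebrum and CSF.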

[6] = Drug uptake in Sprague-Dawley rat brain at 30 mg/kg qd administered via oral gavage for 5 days measured 4 hrs post last dose; type: ADME, organism-based; settings: read-out: Drug uptake; how it was run: as §1
[7] = Drug uptake in wild type C57BL mouse brain at 30 mg/kg, po measured after 4 hrs; type: ADME, organism-based; settings: read-out: Drug uptake
Rattus norvegicus = assay: Induction of ABCA1 mRNA expression in Sprague-Dawley rat brain at 30 mg/kg qd administered via oral gavage for 5 days measured 4 hrs post last dose relative to control; type: functional
[8] = Plasma concentration in Sprague-Dawley rat at 5 mg/kg, po measured after 4 hrs; type: ADME, organism-based
How it was run: (§2)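 Male Sprague–Dawley rats, single oral dose of 5 mg/kg. Plasma and brain drug levels, plus brain ABCA1 mRNA, were measured 4 h after dosing.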

[9] = Plasma concentration in wild type C57BL mouse at 1 mg/kg, po measured after 4 hrs; type: ADME, organism-based
How it was run: (§3)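 Wild-type C57BL mice, single oral dose of 1 or 3 mg/kg. Plasma and brain drug levels were measured 4 h post-dose, and brain ABCA1 mRNA induction was compared with vehicle control.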

[10] = Drug uptake in wild type C57BL mouse brain at 1 mg/kg, po measured after 4 hrs; type: ADME, organism-based; settings: read-out: Drug uptake; how it was run: as §3
[11] = Drug uptake in Sprague-Dawley rat brain at 5 mg/kg, po measured after 4 hrs; type: ADME, organism-based; settings: read-out: Drug uptake; how it was run: as §2
[12] = Plasma concentration in wild type C57BL mouse at 3 mg/kg, po measured after 4 hrs; type: ADME, organism-based; how it was run: as §3
[13] = Drug uptake in Sprague-Dawley rat brain at 1 mg/kg qd administered via oral gavage for 5 days measured 4 hrs post last dose; type: ADME, organism-based; settings: read-out: Drug uptake; how it was run: as §1
[14] = Plasma concentration in Sprague-Dawley rat at 10 mg/kg qd administered via oral gavage for 5 days measured 4 hrs post last dose; type: ADME, organism-based; how it was run: as §1
[15] = Plasma concentration in Sprague-Dawley rat at 1 mg/kg qd administered via oral gavage for 5 days measured 4 hrs post last dose; type: ADME, organism-based; how it was run: as §1
[16] = Drug uptake in Sprague-Dawley rat brain at 10 mg/kg qd administered via oral gavage for 5 days measured 4 hrs post last dose; type: ADME, organism-based; settings: read-out: Drug uptake; how it was run: as §1
[17] = Plasma concentration in Sprague-Dawley rat at 3 mg/kg qd administered via oral gavage for 5 days measured 4 hrs post last dose; type: ADME, organism-based; how it was run: as §1
[18] = Drug uptake in wild type C57BL mouse brain at 3 mg/kg, po measured after 4 hrs; type: ADME, organism-based; settings: read-out: Drug uptake; how it was run: as §3
[19] = Drug uptake in Sprague-Dawley rat brain at 3 mg/kg qd administered via oral gavage for 5 days measured 4 hrs post last dose; type: ADME, organism-based; settings: read-out: Drug uptake; how it was run: as §1

Cytochrome P450 3A4, sequence (P08684 whole entry): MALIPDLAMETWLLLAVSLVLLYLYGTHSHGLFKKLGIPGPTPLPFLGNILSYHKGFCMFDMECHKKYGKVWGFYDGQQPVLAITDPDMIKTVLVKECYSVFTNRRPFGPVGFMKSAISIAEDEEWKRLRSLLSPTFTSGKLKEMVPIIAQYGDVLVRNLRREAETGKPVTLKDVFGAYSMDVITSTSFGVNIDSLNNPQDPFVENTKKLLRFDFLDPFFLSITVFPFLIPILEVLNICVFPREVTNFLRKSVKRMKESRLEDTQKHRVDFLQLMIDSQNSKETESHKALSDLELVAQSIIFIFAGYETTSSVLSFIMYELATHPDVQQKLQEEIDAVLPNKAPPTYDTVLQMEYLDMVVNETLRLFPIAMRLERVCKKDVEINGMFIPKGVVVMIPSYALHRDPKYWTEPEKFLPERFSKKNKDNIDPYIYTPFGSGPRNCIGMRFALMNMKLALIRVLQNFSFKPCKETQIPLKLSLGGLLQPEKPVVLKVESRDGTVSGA

| SMILES | half-life [1] | half-life [2] | half-life [3] | IC50 (Cytochrome P450 3A4) | IC50 (Cytochrome P450 2C9) | IC50 (Cytochrome P450 2D6) | also measured |
| --- | --- | --- | --- | --- | --- | --- | --- |
| CC(C)[C@@H]1c2nn(-c3cccc(S(C)(=O)=O)c3)cc2CN1c1cc(C(F)(F)F)ncn1 | > 1 h | 0.833 h | > 1 h | > 30 µM | 5.21 µM | > 30 µM | – |
| O=S(=O)(c1ccccc1)N(CC(F)(F)F)c1ccc(C(O)(C(F)(F)F)C(F)(F)F)cc1 [T091317] | – | – | – | – | – | – | concentration at 4 h [4]: 3770 nM; concentration at 4 h [5]: 2800 nM; concentration at 4 h [6]: 5360 nM; concentration at 4 h [7]: 8050 nM; fold change (FC) (Rattus norvegicus): 5 |
| Cc1nc(N2Cc3cn(-c4cccc(S(C)(=O)=O)c4)nc3[C@H]2C(C)C)cc(C(F)(F)F)n1 | > 1 h | > 1 h | > 1 h | 21.1 µM | 5.04 µM | 15.8 µM | concentration at 4 h [8]: 423 nM; concentration at 4 h [9]: 143 nM; concentration at 4 h [10]: 212 nM; concentration at 4 h [11]: 825 nM |
| COc1cc(N2Cc3cn(-c4cccc(S(C)(=O)=O)c4)nc3[C@H]2C(C)(C)C)ccn1 | > 1 h | 1.1 h | > 1 h | > 30 µM | 8.3 µM | 7.8 µM | concentration at 4 h [8]: 1220 nM; concentration at 4 h [12]: 1080 nM; concentration at 4 h [13]: 641 nM; concentration at 4 h [14]: 1570 nM; concentration at 4 h [15]: 187 nM; concentration at 4 h [16]: 5040 nM; concentration at 4 h [17]: 463 nM; concentration at 4 h [18]: 1020 nM; concentration at 4 h [11]: 2280 nM; concentration at 4 h [19]: 1560 nM |
| COc1cc(N2Cc3cn(-c4cccc(S(C)(=O)=O)c4)nc3[C@H]2C(C)C)nc(C)n1 | – | – | > 1 h | 12.9 µM | 6.62 µM | 5.37 µM | – |
| CC(C)[C@@H]1CN(c2ccc(CO)c(S(C)(=O)=O)c2)CCN1c1ncc(CO)c(C(F)(F)F)n1 | 1.15 h | – | 0.717 h | – | – | – | – |
| COc1nc(C)cc(N2Cc3cn(-c4cccc(S(C)(=O)=O)c4)nc3[C@H]2C(C)C)n1 | > 1 h | > 1 h | > 1 h | – | 5.75 µM | 24.2 µM | concentration at 4 h [9]: 2 nM |
| COc1cc(N2Cc3cn(-c4cccc(S(C)(=O)=O)c4)nc3[C@H]2C(C)C)ccn1 | > 1 h | > 1 h | > 1 h | > 30 µM | 5.63 µM | > 30 µM | – |

The next lines start with results.

| half-life [1] | half-life [2] | half-life [3] | IC50 (Cytochrome P450 3A4) | IC50 (Cytochrome P450 2C9) | IC50 (Cytochrome P450 2D6) | SMILES | also measured |
| --- | --- | --- | --- | --- | --- | --- | --- |
| > 1 h | – | > 1 h | 2.5 µM | 1.44 µM | 27 µM | COc1ncnc(N2Cc3cn(-c4cccc(S(C)(=O)=O)c4)nc3[C@H]2C(C)C)c1F | – |
| > 1 h | > 1 h | > 1 h | > 30 µM | 2.11 µM | 25.7 µM | CC(C)[C@@H]1c2nn(-c3cccc(S(C)(=O)=O)c3)cc2CN1c1nccc(C(F)(F)F)n1 | – |
| 3.12 h | – | > 1 h | 3.05 µM | 0.373 µM | – | CC(C)[C@@H]1c2nn(-c3cccc(S(C)(=O)=O)c3)cc2CN1c1ncc(CO)c(C(F)(F)F)n1 | – |
| > 1 h | > 1 h | > 1 h | 12.8 µM | 1.87 µM | 20.9 µM | CC(C)[C@@H]1c2nn(-c3cccc(S(C)(=O)=O)c3)cc2CN1c1ccnc(C(F)(F)F)n1 | concentration at 4 h [8]: 1740 nM; concentration at 4 h [12]: 2890 nM; concentration at 4 h [18]: 3150 nM; concentration at 4 h [11]: 2060 nM |
| > 1 h | – | > 1 h | 7.7 µM | 0.493 µM | 7.75 µM | CC(C)[C@@H]1c2nn(-c3ccc(CO)c(S(C)(=O)=O)c3)cc2CN1c1ncc(CO)c(C(F)(F)F)n1 | – |
| – | > 0.367 h | – | > 30 µM | 3.81 µM | 25.7 µM | COc1cc(N2Cc3cn(-c4cccc(S(C)(=O)=O)c4)nc3[C@H]2C(C)C)cc(C)n1 | – |
| > 1 h | – | > 1 h | 15.4 µM | 0.858 µM | 12.7 µM | COc1ncc(F)c(N2Cc3cn(-c4cccc(S(C)(=O)=O)c4)nc3[C@H]2C(C)C)n1 | concentration at 4 h [9]: 50 nM |
